Reference: ChEMBL document CHEMBL1148398, “Design, synthesis, and biological evaluation of thio-containing compounds with serum HDL-cholesterol-elevating properties” (2004)

Legend:
Cricetinae gen. sp. [1] = experiment: Effect of compound on high-density lipoprotein cholesterol levels in 1st group of cholesterol-fed male hamsters at 3 mg/kg/day after 14 days of treatment; type: functional, organism-based
Cricetinae gen. sp. [2] = experiment: Effect of compound on liver weight in 2nd group of cholesterol-fed male hamsters at 10 mg/kg/day after 14 days of treatment; type: functional
Summary of the method: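 Male Syrian Golden hamsters, 90–100 g, fed chow plus 0.25% cholesterol for 2 weeks before and throughout dosing. Compound suspended in 2% Tween 80 in saline, given by oral gavage for 14 days; vehicle controls. Fasted 4 h, last dose 2 h before sacrifice, then weighed and blood and liver collected. Liver enzymes read on a clinical analyzer. Six per group, mean ± SEM.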

Rattus norvegicus [3] = experiment: Effect of compound on gain in body weight in 6th group of normal chow-fed male rats after a dose of 50 mg/kg/day; type: functional
Summary of the method: (§1)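 Male Sprague–Dawley CD rats (60–80 g) on standard chow under a reversed 12 h light/dark cycle. Compound was suspended in 1.3% Tween 80/0.25% CMC and given as a single daily oral gavage dose for 4 days. Rats were fasted overnight and killed 24 h after the last dose. Serum ALT, AST, ALKP and LDH were read on a clinical analyzer. Weight gain was start versus end weight. Mean ± SEM, n = 6.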

Rattus norvegicus [4] = experiment: Effect of compound on gain in body weight in 7th group of normal chow-fed male rats after a dose of 100 mg/kg/day; type: functional; summary of the method: as §1
Rattus norvegicus [5] = experiment: Effect of compound on alanine aminotransferase (ALT) levels in 5th group of normal chow-fed male rats after a dose of 20 mg/kg/day; type: functional, organism-based; summary of the method: as §1
Rattus norvegicus [6] = experiment: Effect of compound on alkaline phosphatase (ALKP) levels in 3rd group of normal chow-fed male rats after a dose of 5 mg/kg/day; type: functional, organism-based; summary of the method: as §1
Rattus norvegicus [7] = experiment: Effect of compound on aspartate aminotransferase (AST) levels in 3rd group of normal chow-fed male rats after a dose of 5 mg/kg/day; type: functional, organism-based; summary of the method: as §1
Rattus norvegicus [8] = experiment: Effect of compound on aspartate aminotransferase (AST) levels in 5th group of normal chow-fed male rats after a dose of 20 mg/kg/day; type: functional, organism-based; summary of the method: as §1
Rattus norvegicus [9] = experiment: Effect of compound on liver weight in 4th group of normal chow-fed male rats after a dose of 10 mg/kg/day; type: functional
Summary of the method: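 Male Sprague–Dawley CD rats, 60–80 g, on chow with a reverse 12 h light/dark cycle. Given one oral gavage dose daily for 4 days, suspended in 1.3% Tween 80/0.25% CMC. Fasted overnight and sacrificed 24 h after the last dose for blood and liver. Serum liver enzymes read on a clinical analyzer. Six per group, mean ± SEM.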

Rattus norvegicus [10] = experiment: Effect of compound on relative liver weight in 7th group of normal chow-fed male rats after a dose of 100 mg/kg/day; type: functional
Summary of the method: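 Chow-fed male Sprague–Dawley CD rats, 60–80 g, dosed by oral gavage once daily for 4 days in 1.3% Tween 80/0.25% CMC. Fasted overnight and sacrificed 24 h after the last dose. Liver weight expressed as % of body weight at termination. Six per group, mean ± SEM.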

Rattus norvegicus [11] = experiment: Effect of compound on serum apolipoprotein A1 concentration in chow-fed male rats at a dose of 50 mg/kg/day; type: functional, organism-based
Summary of the method: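 Separate dose-response study in male Sprague–Dawley CD rats, 60–80 g, on chow. Oral gavage once daily for 4 days in 1.3% Tween 80 / 0.25% CMC; fasted overnight, bled 24 h after last dose. Apo-A1 by ELISA with rabbit anti-rat primary, alkaline phosphatase-conjugated anti-rabbit IgG and p-nitrophenyl phosphate substrate. HDL-C by FPLC fractionation. Mean ± SEM, six per group.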

Rattus norvegicus [12] = experiment: Effect of compound on thyroxine levels in 1st group of normal chow-fed male rats after a dose of 1 mg/kg/day; type: functional, organism-based
Summary of the method: (§2)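 Male Sprague–Dawley CD rats, 60–80 g, on standard chow with reverse 12 h light/dark cycle. One oral gavage dose daily for 4 days, suspended in 1.3% Tween 80 and 0.25% CMC. Fasted overnight; sacrificed 24 h after the last dose. Serum TC on clinical analyzer, lipoproteins by FPLC with cholesterol per fraction, T4 on analyzer. Mean ± SEM, six rats per group.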

Rattus norvegicus [13] = experiment: Effect of compound on total plasma cholesterol levels in 3rd group of normal chow-fed male rats after a dose of 5 mg/kg/day; type: functional, organism-based; summary of the method: as §2
Rattus norvegicus [14] = experiment: Effect of compound on triglyceride levels in 4th group of normal chow-fed male rats after a dose of 10 mg/kg/day; type: functional, organism-based
Summary of the method: (§3)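 Male Sprague–Dawley CD rats (60–80 g) on Purina 5001 chow with a reverse 12 h light/dark cycle. Dosed once daily by oral gavage for 4 days, suspended in 1.3% Tween 80 / 0.25% CMC. Fasted overnight and bled 24 h after the last dose. Serum TC and glycerol-blanked TG measured enzymatically; VLDL-C by FPLC fractionation with cholesterol assay. n=6, mean ± SEM.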

Rattus norvegicus [15] = experiment: Effect of compound on high-density lipoprotein cholesterol levels in 1st group of normal chow-fed male rats after a dose of 1 mg/kg/day; type: functional, organism-based
Rattus norvegicus [16] = experiment: Effect of compound on very low-density lipoprotein cholesterol levels in 6th group of normal chow-fed male rats after a dose of 50 mg/kg/day; type: functional, organism-based; summary of the method: as §3
Rattus norvegicus [17] = experiment: Effect of compound on triglycerides level in 3rd group of normal chow-fed male rats after a dose of 5 mg/kg/day; type: functional, organism-based; summary of the method: as §3
[18] = Effect on serum lipids in 3rd group of cholesterol-fed male hamsters at 30 mg/kg/day after 14 days of treatment was evaluated as ratio of total cholesterol levels to high-density lipoprotein cholesterol levels; type: functional
Summary of the method: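 Male Syrian Golden hamsters on chow plus 0.25% cholesterol, 2 weeks before and during dosing. Oral gavage for 14 days in 2% Tween 80/saline. Fasted 4 h before sacrifice. Serum total cholesterol measured enzymatically; HDL-C from cholesterol in FPLC lipoprotein fractions; TC/HDL-C ratio calculated. Six per group, mean ± SEM.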

Rattus norvegicus [19] = experiment: Effect of compound on low-density lipoprotein cholesterol levels in 5th group of normal chow-fed male rats after a dose of 20 mg/kg/day; type: functional, organism-based; summary of the method: as §2
Mesocricetus auratus [20] = experiment: Effect of compound on liver weight in 4th group of cholesterol-fed male hamsters at 100 mg/kg/day after 14 days of treatment
Mesocricetus auratus [21] = experiment: Effect of compound on gain in body weight in 2nd group of cholesterol-fed male hamsters at 10 mg/kg/day after 14 days of treatment
Rattus norvegicus [22] = experiment: Effect of compound on alanine aminotransferase (ALT) levels in 4th group of normal chow-fed male rats after a dose of 10 mg/kg/day
Cricetinae gen. sp. [23] = experiment: Effect of compound on total plasma cholesterol levels in 3rd group of cholesterol-fed male hamsters at 30 mg/kg/day after 14 days of treatment; conditions: Mesocricetus auratus
Cricetinae gen. sp. [24] = experiment: Effect of compound on lactic dehydrogenase (LDH) levels in 1st group of cholesterol-fed male hamsters at 3 mg/kg/day after 14 days of treatment; conditions: Mesocricetus auratus
Cricetinae gen. sp. [25] = experiment: Effect of compound on aspartate aminotransferase (AST) levels in 1st group of cholesterol-fed male hamsters at 3 mg/kg/day after 14 days of treatment; conditions: Mesocricetus auratus

SMILES: CCN1CC(=O)N(c2cc(Cl)ccc2C)C1=S
- Serum level (Cricetinae gen. sp. [1]): 136 mg/dL
- Liver weight (Cricetinae gen. sp. [2]): 9.08 g
- Body weight (Rattus norvegicus [3]): 27.5 g
- Body weight (Rattus norvegicus [4]): 22.5 g
- Level (Rattus norvegicus [5]): 78 U l-1
- Level (Rattus norvegicus [6]): 344 U l-1
- Level (Rattus norvegicus [7]): 216 U l-1
- Level (Rattus norvegicus [8]): 318 U l-1
- Liver weight (Rattus norvegicus [9]): 8.3 g
- Relative liver weight (Rattus norvegicus [10]): 4.5%
- Serum level (Rattus norvegicus [11]): 88.8 mg/dL
- Serum level (Rattus norvegicus [12]): 3.65 µg/dL
- Serum level (Rattus norvegicus [13]): 62 mg/dL
- Serum level (Rattus norvegicus [14]): 21 mg/dL
- Serum level (Rattus norvegicus [15]): 38 mg/dL
- Serum level (Rattus norvegicus [16]): 6.5 mg/dL
- Serum level (Rattus norvegicus [17]): 18 mg/dL
- Ratio [18]: 2.39
- Serum level (Rattus norvegicus [19]): 8.5 mg/dL
- Liver weight (Mesocricetus auratus [20]): 8.95 g
- Body weight (Mesocricetus auratus [21]): 9.5 g
- Level (Rattus norvegicus [22]): 58 U l-1
- Serum level (Cricetinae gen. sp. [23]): 372 mg/dL
- Level (Cricetinae gen. sp. [24]): 1230 U l-1
- Level (Cricetinae gen. sp. [25]): 312 U l-1
